{"data": "Measurements gathered from unrelated publications", "target": "Fibroblast growth factor receptor 4 (FGFR4, Homo sapiens, UniProt P22455)"}
{"SMILES": "CC(C)S(=O)(=O)c1ccc2nccc(Nc3ccc4sc(C5CCCC5)nc4c3)c2c1", "observed": "enzyme activity", "action": "inhibitor", "tested at": "1 µM", "measurement": "activity vs control", "result": "108%"}
{"SMILES": "C=CC(=O)N1CCC([C@@H]2CCNc3c(C(N)=O)c(-c4ccc(Oc5ccccc5)cc4)nn32)CC1", "observed": "cell-free assay", "tested at": "1 µM", "measurement": "inhibition", "result": "10%"}
{"SMILES": "CCCCC(=O)Nc1ccc(-c2ccc3ncn(CCC)c(=O)c3c2)cn1", "observed": "binding", "technique": "competition with immobilised ligand", "tested at": "0.5 µM", "measurement": "remaining binding", "result": "100%"}
{"SMILES": "C=CC(=O)N1CCC[C@@H](n2nc(-c3ccc(Oc4ccccc4)cc3)c3c(N)ncnc32)C1", "observed": "enzyme activity", "action": "inhibitor", "tested at": "1 µM", "measurement": "inhibition", "result": "8%"}
{"SMILES": "COc1ccc2[nH]c3c4[nH]c5ccc(OC)cc5c4c4c(c3c2c1)C(=O)NC4=O", "observed": "binding", "tested at": "1 µM", "measurement": "remaining binding", "result": "85%"}
{"SMILES": "C1=C/COCc2cc(ccc2OCCN2CCCC2)Nc2nccc(n2)-c2cccc(c2)COC/1", "observed": "binding", "tested at": "0.1 µM", "measurement": "remaining binding", "result": "100%"}
{"SMILES": "COc1ccc2oc(-c3ccc4nc(N)oc4c3)c/c(=N\\c3ccccc3NC(=O)CCN)c2c1", "observed": "binding", "tested at": "1 µM", "measurement": "remaining binding", "result": "102%"}
{"SMILES": "C[C@H]1CC[C@H](n2c3cnccc3c3cnc(Nc4ccc5c(n4)CCN(C(=O)CO)C5)nc32)CC1", "observed": "binding", "tested at": "1 µM", "measurement": "remaining binding", "result": "100%"}
